“Also recorded” adds a separate entry of the source.
Columns and labels:
[1] = test system: M3 muscarinic receptors in HEK293T cells; experiment: Carbachol-stimulated Ca2+ transient; assay type: cell-based; conditions: compound 10 μM, carbachol 10 nM, HEK cells with human M3 receptor
Procedure, shortened: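 HEK-293 cells stably expressing human M3 muscarinic receptor, plated overnight, then loaded with Fluo4-NW for 30 min at 37 °C. Test compound added at 10 μM (1% DMSO). After […] minutes, baseline fluorescence read on a plate reader. Carbachol (10 nM final) injected, and the rise in intracellular Ca2+ expressed as percentage of baseline Ca2+ level.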

cysteine protease papain = conditions: result in words; cited from earlier work
RGS4 = experiment: FCPIA: inhibition of Gαo binding to RGS4; conditions: for activity at RGS4: result in words
RGS4, sequence (P49798 whole entry): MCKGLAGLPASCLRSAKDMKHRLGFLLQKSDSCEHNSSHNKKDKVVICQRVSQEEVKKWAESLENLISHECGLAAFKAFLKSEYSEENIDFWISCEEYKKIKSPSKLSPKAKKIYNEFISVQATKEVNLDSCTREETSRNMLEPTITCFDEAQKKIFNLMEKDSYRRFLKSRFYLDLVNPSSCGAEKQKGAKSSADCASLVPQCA
Procedure, shortened: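 Primary FCPIA screen for inhibition of Gαo binding to RGS4, run in parallel against RGS8, its closest sequence relative, to assess selectivity. IC50 values are averages of two independent experiments. Calculated ΔpIC50 mean error: 0.2 for RGS4, 0.14 for RGS8.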

Aqueous solubility = assay type: physicochemical; conditions: result in words

## Cc1ccc(-n2sc(=O)n(Cc3ccc(F)cc3)c2=O)cc1 [1a]
[1]
  effect on carbachol-induced Ca2+ transient: nearly completely abolished
Cysteine protease papain
  inhibition of papain: failing to inhibit

## Cc1ccc(Cn2sc(=O)n(Cc3ccc(F)cc3)c2=O)cc1 [1i]
RGS4
  selectivity for RGS4 versus RGS8: near three orders of magnitude

## Cc1ccc(Cn2sc(=O)n(Cc3ccccc3)c2=O)cc1 [2i]
RGS4
  selectivity for RGS4 versus RGS8: near three orders of magnitude

## CCCCn1c(=O)sn(CC)c1=O [11b]
[1]
  effect on carbachol-induced Ca2+ transient: no effect; also recorded: no calcium transient
Aqueous solubility
  aqueous solubility: high solubility; also recorded: excellent aqueous solubility

## Cc1ccc(-n2sc(=O)n(Cc3ccc(Cl)cc3)c2=O)cc1 [compound 3]
RGS4
  selectivity for RGS4 versus RGS8: > 1000 fold

## Cc1ccc(Cn2c(=O)sn(-c3ccc(C)cc3)c2=O)cc1 [compound 4]
RGS4
  selectivity for RGS4 versus RGS8: > 1000 fold

## Cc1ccc(-n2sc(=O)n(Cc3cccc(Cl)c3)c2=O)cc1 [compound 5]
RGS4
  selectivity for RGS4 versus RGS8: > 1000 fold

## COc1ccc(Cn2c(=O)sn(-c3ccc(C)cc3)c2=O)cc1 [compound 7]
RGS4
  selectivity for RGS4 versus RGS8: > 1000 fold

## CCn1sc(=O)n(CCOC)c1=O [compound 13]
RGS4
  selectivity for RGS4 versus RGS8: > 600 fold
[1]
  effect on carbachol-induced Ca2+ transient: no effect
Aqueous solubility
  aqueous solubility: further improved solubility

## Cc1ccc(CN2C(=O)CN(c3ccc(C)cc3)C2=O)cc1 [compound 14]
RGS4
  activity at RGS4: neither 14 or 15 displayed activity

## Cc1ccc(C2=CC(=O)N(Cc3ccccc3)C2=O)cc1 [compound 15]
RGS4
  activity at RGS4: neither 14 or 15 displayed activity
